48 sequences from the EternaBench riboswitch data can be followed below.

The series deals with MS2 coat protein. Kind of series: apparent Kd, MS2 coat protein; higher = weaker binding; RNA-MaP array; FMN 200 µM where present. In outline:
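Green signal was scaled to red-channel RNA signal and control-cluster median Fmax, and the apparent Kd was taken as the median of filtered per-cluster binding-curve fits. The binding series used SNAP-549-labelled MS2 coat protein from 0.7 or 1.5 nM, doubling to 3 µM, on designs transcribed by stalled E. coli RNA polymerase on Illumina sequencing-chip clusters. Each series ran without and then with constant ligand in 100 mM Tris-HCl pH 7.5, 80 mM KCl, 4 mM MgCl2, BSA, DTT, yeast tRNA and Tween-20.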

Where [1] appears, read: designed as: OFF switch for flavin mononucleotide, no ligand.
The mark [2] stands for this setting: ligand present: flavin mononucleotide, designed as: OFF switch for flavin mononucleotide.
Where [3] appears, read: designed as: ON switch for flavin mononucleotide, no ligand.
Where [4] appears, read: ligand present: flavin mononucleotide, designed as: ON switch for flavin mononucleotide.

Consider “GGUUGGCGAGGAUAUACAUGAGGAUCACCCAUGUGGUCCUGUGGCUGAUCUUGCCUUUGUAGAAGGCGCGAAUC”, for which the “apparent Kd” value was 0.0254 µM under setting [1] and 0.103 µM under setting [2]. As to “CAUCAUCAAGUGAGGAUAUCGUCAAAUCAAUCAAACGAGAAGGCACAUGAGGAUCACCCAUGUCGACUCAUCAA”, the “apparent Kd” value reads like this: under setting [1], 0.0183 µM; under setting [2], 0.0249 µM.

As to “CCGGAAAUGAAGGAUAUAGGAGUCGAUAGACACCUAGAAGGUCAUACAUGAGGAUCACCCAUGUGUCCUACCGG”, the “apparent Kd” value turned out to be 0.0152 µM under setting [1] and 0.031 µM under setting [2]. For “UUAUUCAGAGGAUAUGCGCAUAGAUAAGACUUUUUUUCUUAACAUGAGGAUCACCCAUGUAGAAGGCUGUAAUU”, the “apparent Kd” value stood at 0.0184 µM under setting [1] and 0.0187 µM under setting [2]. As to “CAUCGGAAGCAGAAGGCAUGAACGGACAUGAGGAUCACCCAUGUUGGAAACUCAUGCCCGAAAGAUGAGGAUAUGCGUCCGGGU”, the “apparent Kd” value was determined as 0.0728 µM under setting [1] and 0.017 µM under setting [2]. For the sequence “AAUAAACGCACAGGAUAUAGCAUCGACGUUGAGAACUUAAAGACGUCGAUGCUAGAAGGGUGAAAACAUGAGGAUCACCCAUGU”, the “apparent Kd” value reads like this: under setting [3], 0.0876 µM; under setting [4], 0.0187 µM. In the same order, the values of “CGCUAGGAUGGGUCUAAUGGACCACAGGAUAUGCUUGUACAUGAGGAUCACCCAUGUAAUAUUGUGCAGAAGGGUGGAUUCACG” are 0.0548 µM and 0.00827 µM. In the case of “GUACUUGUGCAGAAGGGCAUUGAAUUAGGUUUUUAGGUUGAUCAGAAAUGCAGGAUAUGUUAAACAUGAGGAUCACCCAUGUAC”, the “apparent Kd” value stood at 0.0663 µM under setting [3] and 0.0137 µM under setting [4]. For “AUGCCGUGCAGAGCGCGACGGCGUACAUGAGGAUCACCCAUGUAGGAUAUACUACACAAAGUGUAGUAGAAGGACAUGCGACUG”, the “apparent Kd” value under setting [1] is 0.062 µM and the “apparent Kd” value under setting [2] stood at 0.145 µM. For “CCUCUACAUGAGGAUCACCCAUGUGAGGAUAUCAAAGCCAGAGCGGCGCUCUGGCCCAUGAGAAGGUGCAUGGA”, the “apparent Kd” value reads like this: under setting [1], 0.0259 µM; under setting [2], 0.133 µM.

In the case of “CUUUUGUGAGGAUAUUAGUAGUUUAUAAUUGGUGUUAUUACUGAGAAGGCACAUGAGGAUCACCCAUGUACAAC”, the “apparent Kd” value was found to be 0.0479 µM under setting [1] and 0.181 µM under setting [2]. Consider “AAAAAAAAAAGGCAGGAUAUCCAAAAAAAAACAUGAGGAUCACCCAUGUAAAAAAAAAAAAAAUGGGAGAAGGGUCAAAAAAAAAA”, for which the “apparent Kd” value under setting [3] stood at 0.0888 µM and the “apparent Kd” value under setting [4] stood at 0.034 µM. In the case of “CCGCUGUGAGGAUAUUAGUAGUAGUCAGAAUAGACUAUUACUGAGAAGGCACAUGAGGAUCACCCAUGUCGCGG”, the “apparent Kd” value is, setting by setting: under setting [1], 0.0312 µM; under setting [2], 0.0431 µM. Taken in the same sequence, the figures for “ACGACGAAAGUCGAACGAUGAUCGAGAAGGACAUGAGGAUCACCCAUGUCCGCUGUAACAGCCAUGUAGGAUAUCGAUCAUCGA” were 0.00359 µM and 0.00383 µM. On to “UCUCGACAUGAGGAUCACCCAUGUCAGGAUAUUGUGUUUGAGGUUUUUUACCUUUUGGCAAGAAGGGAUGUGUG”, for which the “apparent Kd” value turned out to be 0.0275 µM under setting [1] and 0.0289 µM under setting [2].

“GUUAUAAAGGUAGGAUAUUGUAUUAUAAUUAAAUAAGAAGGAUCUCACAUGAGGAUCACCCAUGUAAGAGGAUCACCCAUGUAU”: the “apparent Kd” value was 0.00963 µM under setting [1] and 0.00814 µM under setting [2]. On to “AAUACAUGAGGAUCACCCAUGUGCAUUGUUUAAGAGGAAGCACAGGAUAUGCAGCCAAUCGGUUAGCAGAAGGGUGACUUCAAC”, for which the “apparent Kd” value was found to be 0.0852 µM under setting [3] and 0.0816 µM under setting [4]. “GGCGGGAAUGAGAAGGGUCACAUGAGGAUCACCCAUGUGCUCUUCGCCGUGACAGGAUAUCAUUGCCGUCAGGUUAGAUUUUUG”: the “apparent Kd” value under setting [1] was found to be 0.00842 µM and the “apparent Kd” value under setting [2] was determined as 0.0247 µM. As to “UAGUAUAAGGGCAUUAAACAUGAGGAUCACCCAUGUACGAUAGAGGAUAUGCAUUUCAGUUGAGAGUAGAAGGUUAGAGAAUUG”, the “apparent Kd” value is 0.0372 µM under setting [1] and 0.0434 µM under setting [2]. For the sequence “GGUACCUUUACAGGAUAUGCUAUCCUUUGGGUAGCAGAAGGGUGAUACAUGAGGAUCACCCAUGUGGUGCCAGGGCGUGAGCCC”, the “apparent Kd” value is, setting by setting: under setting [3], 0.0932 µM; under setting [4], 0.313 µM. Turning to “UCGGGUUAUACAGGAUAUGUUUAGGAUAAUACAUGCAGUUAUUAAUUAAUGACAGAAGGGUAUACAUGAGGAUCACCCAUGUCA”, the “apparent Kd” value was 0.707 µM under setting [1] and 0.374 µM under setting [2]. In the same order, the values of “GGUGGACAUGAGGAUCACCCAUGUGAGGAUAUCGGCUGGUACGUGUUGGCUGGCAUCUCGAGAAGGCACAUAGU” are 0.0809 µM and 0.18 µM. For the sequence “AAUAAUAAUGUCAGGAUAUCUAGAGCCUCGGCUCUAGAGAAGGGACAUGAGGAUCACCCAUGUCACUCAAUAAU”, the “apparent Kd” value under setting [1] worked out at 0.0179 µM and the “apparent Kd” value under setting [2] turned out to be 0.0243 µM. Take “UUAUUAUAUGUAGGAUAUGCAUAUUGUUAUUAUGCAGAAGGACAUGAGGAUCACCCAUGUAUAUUAUUAUUAUAUAUUAUAUAU”: the “apparent Kd” value reads like this: under setting [1], 0.0294 µM; under setting [2], 0.0488 µM. Take “GCGAUUUUGUAGAAGGUACGUUAUAAGACAAUGUAAGGAUAUACUGACAUGAGGAUCACCCAUGUAUAAUUAGUUUACAGUCGC”: the “apparent Kd” value is, setting by setting: under setting [3], 0.00774 µM; under setting [4], 0.00591 µM.

For “GCAGGAUAAGUGAGGAUAUACCUCUGGAUACAGAGGUAGAAGGCACAUGAGGAUCACCCAUGUCAUUCACCUGC”, the “apparent Kd” value is 0.0133 µM under setting [1] and 0.0242 µM under setting [2]. In the same order, the values of “CCGGAAAUGAAGGAUAUAGGUGUCGAUAGACACCUAGAAGGUCAUACAUGAGGAUCACCCAUGUGUCCUACCGG” are 0.0161 µM and 0.0306 µM.

For the sequence “UUAAAUCAUGUAGGAUAUGCAUGGCGAAGCUACGCAGAAGGACAUGAGGAUCACCCAUGUUAAAGCUACCGAGUUCGGUGGCAA”, the “apparent Kd” value by setting is: under setting [1], 0.116 µM; under setting [2], 0.156 µM. As for “AACUCACAUGAGGAUCACCCAUGUGAGGAUAUAUUAAUAUGUAUGUUAUUAUGUAUUGAUAGAAGGCGCGUGAU”, the “apparent Kd” value worked out at 0.0463 µM under setting [1] and 0.0491 µM under setting [2]. As to “CUGCUUCCCAGUAUGGGUAUUUUUACAGAAGGCCAGGCACAUGAGGAUCACCCAUGUCAAGUUUUGGAGGAUAUGUUAUUGUCG”, the “apparent Kd” value stood at 0.00853 µM under setting [3] and 0.00472 µM under setting [4]. Consider “UCGUCGUCAGGAUAUUUUGUAUUGCAGAUUUCGCAGUUGCCAAAGAAGGGACAUGAGGAUCACCCAUGUAGUCU”, for which the “apparent Kd” value is 0.0326 µM under setting [1] and 0.0422 µM under setting [2]. Turning to “GAUGCUAUCGGAGGAUAUUCAUACCGGAAACGGACAUGAGGAUCACCCAUGUGGCGAAAGCCUUGGGAGAAGGCCGAUAGCAUC”, the “apparent Kd” value is, setting by setting: under setting [3], 0.61 µM; under setting [4], 0.0205 µM. On to “UUACCACAUGAGGAUCACCCAUGUCAGGAUAUACUAUUAACUACAUUUUCUUAUUUUAGUAGAAGGGACACUUU”, for which the “apparent Kd” value is, setting by setting: under setting [1], 0.026 µM; under setting [2], 0.0231 µM. Taken in the same sequence, the figures for “AAUAACAGAGGAUAUACUGUUUUAUGUGUUUAUUAUUUUGAACAUGAGGAUCACCCAUGUAGAAGGCUGAAUAA” were 0.0239 µM and 0.021 µM. Take “UCACGGGAUUGAGGAUAUAUAUUAAUUUUUUUUAUAGAAGGCAAAAUGUUAGAUUAUUCACUAUACAUGAGGAUCACCCAUGUU”: the “apparent Kd” value under setting [2] stood at 0.0227 µM.

For the sequence “GUGGUCAGACAUGAGGAUCACCCAUGUGGAAUAAAUAAGGAAAAGGAUAUUCAAUAUAGGAUAUAGAAGAAGGUUUGGUUGGUG”, the “apparent Kd” value was 0.0744 µM under setting [3] and 0.0834 µM under setting [4]. Take “AAACAUGUCCGAGGAUAUCUGGAAACAUUUUCAAGAGAAGGCGGACAUGAGGAUCACCCAUGUCUCUCCUCAUCAACUACAAAU”: the “apparent Kd” value is, setting by setting: under setting [1], 0.0212 µM; under setting [2], 0.181 µM. On to “CGGUACUGAGGAUAUACAUGAGGAUCACCCAUGUGUUCCAGCUAGCGUACUGGCAUUUGUAGAAGGCGGUGCUG”, for which the “apparent Kd” value is, setting by setting: under setting [1], 0.0168 µM; under setting [2], 0.048 µM. With “GGGUACAUCGGAGGAUAUCAUGUAAAUACAUGAGGAUCACCCAUGUCGAUGGAGACAUCGGAGAUUGAGAAGGCCGAUGUACCC”, the “apparent Kd” value came out at 0.178 µM under setting [3] and 0.00958 µM under setting [4]. As to “AUAUGGGCUAACAUGAGGAUCACCCAUGUGUUAUACUUAAUAUAGGAUAUGUUUAUACUUUUUGGGCAGAAGGAUGGCCCAUAU”, the “apparent Kd” value by setting is: under setting [3], 0.0679 µM; under setting [4], 0.0687 µM. As for “CCUAAGGAGGCAGGAUAUAGUGUGGUGGCCGGGCUCCCACGGCGAGCGGCACUAGAAGGGUCGCUACAUGAGGAUCACCCAUGU”, the “apparent Kd” value was 0.025 µM under setting [3] and 0.0173 µM under setting [4]. In the case of “CUUAGACAUGAGGAUCACCCAUGUGAGGAUAUGAUGCGAUCGUGCUGACAUGAUCGCAUCAGAAGGCACAAAUG”, the “apparent Kd” value under setting [1] worked out at 0.141 µM and the “apparent Kd” value under setting [2] was 0.173 µM. Regarding “GGUCGUCACAUGAACAUGAGGAUCACCCAUGUAAAUUCUCAUGAGGAUAUGGAUCCUAAUUGGAUCCAGAAGGCAUGGACGACC”, the “apparent Kd” value was 1.09 µM under setting [3] and 0.333 µM under setting [4]. Take “GAGCCAUCGUGAGAUGGCUAACAUACAUGAGGAUCACCCAUGUAGGAUAUCGAUUGCUUUGCAGUCGAGAAGGACAUGUUUAAU”: the “apparent Kd” value under setting [1] turned out to be 0.0263 µM and the “apparent Kd” value under setting [2] was 0.0431 µM. For the sequence “ACAUGAGGAUCACCCAUGUUUUUCGGGUACUCUUUUUACAGCAAGGAUAUGCAUUAUUUAUGUACGCAGAAGGUGCUUUACGUC”, the “apparent Kd” value by setting is: under setting [1], 0.077 µM; under setting [2], 0.138 µM. Take “AAUUUACAGCUAGGAUAUACAUGAGGAUCACCCAUGUAACGAUCGGAUCUUAUGAUCGUAUCCGUGUAGAAGGAGCAAAUAAGA”: the “apparent Kd” value under setting [1] was found to be 0.00646 µM and the “apparent Kd” value under setting [2] is 0.00639 µM. Taken in the same sequence, the figures for “GUCUCGUCAGGAUAUGACGCUACAUUUUUUUUUUAGAAGAGUCAGAAGGGACAUGAGGAUCACCCAUGUGAUUC” were 0.288 µM and 0.218 µM.

For the sequence “AUUAUAUAGUUAGGAUAUUGAUUAUUAUUUUAACAUGAGGAUCACCCAUGUAGCCUUAUGUAUAACAAGAAGGAACAUUUAUUA”, the “apparent Kd” value was 0.114 µM under setting [1] and 0.132 µM under setting [2].

In general, apparent Kd refers to the concentration giving half-maximal binding under the conditions of the assay.
